Published values from different studies.
Protocols differ between the studies behind these lines.
Target: Serine/threonine-protein kinase 16 (STK16, Homo sapiens, UniProt O75716)

Cn1cncc1[C@@](O)(COc1ccc(C#N)cc1-c1ccc(OC(F)(F)F)cc1)c1ccc(C#N)cc1  remaining binding (cell-free assay; competition with immobilised ligand; 1 µM): 99%
Cn1cc(-c2cccc(N3CCc4c(sc5c4CC(C)(C)C5)C3=O)c2CO)cc(Nc2ccncn2)c1=O  inhibition (enzyme activity; inhibitor; 1 µM): -3%
Cc1nn(C)cc1-c1nc2c(N3CCN(Cc4ccc(Cl)cc4)CC3)c(Cl)cnc2[nH]1  remaining binding (binding; competition with immobilised ligand; 1 µM): 18%
CC(C)(C)c1cc(C=C(C#N)C#N)cc(Br)c1O  remaining activity (enzyme activity; inhibitor; 0.5 µM): 99.2%
COc1ncccc1-c1cnn2ccc(N3CCN(C(=O)OC(C)C)CC3)nc12  remaining binding (binding; competition with immobilised ligand; 1 µM): 55%
Nc1ncc(-c2nc(N3CCOCC3)nc(N3CCOCC3)n2)c(C(F)F)n1  remaining binding (binding; competition with immobilised ligand; 10 µM): 56%
COc1cc(Nc2ncc(F)c(Nc3ccc4c(n3)NC(=O)C(C)(C)O4)n2)cc(OC)c1OC  inhibition (binding; competition with immobilised ligand; 10 µM): 100%
O=c1[nH]c2ccccc2n1C1CCN(Cc2ccc(-c3[nH]c4cc5ncnc5cc4nc3-c3ccccc3)cc2)CC1  remaining signal (cell-free assay; 0.5 µM): 99.5%
Cn1cc(-c2cc(F)cc(N3CCn4c(cc5c4CCCC5)C3=O)c2CO)cc(Nc2ccc(N3CCN(C4COC4)CC3)cn2)c1=O  inhibition (enzyme activity; inhibitor; 0.1 µM): 10%
